For 1 protein, Km and kcat results are on record in ChEMBL document CHEMBL1143847, “Competitive inhibitors of the CphA metallo-beta-lactamase from Aeromonas hydrophila” (Antimicrob Agents Chemother, 2007).

Substrate in data set [1]: C[C@@H](O)[C@H]1C(=O)N2C(C(=O)O)=C(SCCNC=N)C[C@H]12
In words: Activity of Aeromonas hydrophila beta lactamase CphA at pH 8.0. In outline:
(§1)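 Wild-type CphA kinetics with imipenem as substrate, measured in a mixed buffer adjusted to the stated pH with HCl or NaOH. The buffer held 40 mM sodium acetate, 20 mM each of cacodylate, MOPS, TAPS, CHES and CAPS, and 20 μg/ml BSA. Runs were at 30°C in thermostatted cells. Km and kcat came from initial rates. At pH 10 only kcat/Km was taken, because imipenem hydrolyses spontaneously.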

Substrate in data set [2]: C[C@@H](O)[C@H]1C(=O)N2C(C(=O)O)=C(SCCNC=N)C[C@H]12
In words: Activity of Aeromonas hydrophila beta lactamase CphA at pH 9.0. The method, boiled down: as §1

Substrate in data set [3]: C[C@@H](O)[C@H]1C(=O)N2C(C(=O)O)=C(SCCNC=N)C[C@H]12
As to the kind of experiment: Activity of Aeromonas hydrophila beta lactamase CphA at pH 7.0. The method, boiled down: as §1

For orientation: Km means the substrate concentration at which the rate is half of its maximum. By kcat is commonly meant the maximal rate divided by the concentration of active sites.

B1: Beta-lactamase (Aeromonas hydrophila), Q44079 (protein)
chain: MMKGWMKCGLAGAVVLMASFWGGSVRAAGMSLTQVSGPVYVVEDNYYVQENSMVYFGAKGVTVVGATWTPDTARELHKLIKRVSRQPVLEVINTNYHTDRAGGNAYWKSIGAKVVSTRQTRDLMKSDWAEIVAFTRKGLPEYPDLPLVLPNVVHEGDFTLQEGKLRAFYAGPAHTPDGIFVYFPDQQVLYGNCILKEKLGNLSFADVKAYPRTLERLKAMKLPIKTVVGGHDSPLHGPELIDHYEALIKAAPQS
B1: the Km in data set [1] worked out at 83 µM; in data set [2], 63 µM; in data set [3], 120 µM. For the same protein, the kcat in data set [1] was 140 s⁻¹; in data set [2] it was 49 s⁻¹; in data set [3], 210 s⁻¹.
